These results are taken from ChEMBL document CHEMBL1121947 (J Med Chem, 1982).

What is called IC50 is the concentration needed to halve the response being measured. A high value points to weaker potency in that assay. A word on the pKa: it is the negative logarithm of the acid dissociation constant. Low values mean a group that gives up its proton readily, high ones a group that holds its proton tightly.

The target of data set [1] is GABA-A receptor; anion channel. Put plainly: Inhibition of [3H]GABA binding to Gamma-aminobutyric acid receptor of rat brain synaptosomal membranes. In kind it is cell membranes, Membrane. In outline: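 Rat brain synaptic membranes (0.8–1.2 mg protein) were incubated in triplicate for 5 min at 4 °C in 0.05 M Tris-citrate pH 7.1 with 5 nM [3H]GABA, plus 1 mM GABA or 100 µM test agent. Protein was measured by Lowry.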

Data set [2] is described as follows: pKA value was determined; Experiment 2. In kind it is physicochemical.
Data set [3] addresses GABA transporter (Rattus norvegicus, UniProt P31647+P23978+P31646+P48056). Put plainly: Inhibition of high affinity neuronal GABA uptake by synaptosomes of rat brain membrane. In kind it is functional, subcellular.
Data set [4] is described as follows: pKA value was determined; Experiment 1. In kind it is physicochemical.

Some results are limits rather than exact numbers.

Consider `O=C(O)[C@H]1CNC[C@@H](O)C1`, for which the 50% inhibitory concentration (IC50) in data set [1] is above 100 µM; in data set [3], 173 µM. For the same molecule, the pKa in data set [2] was 8.9; in data set [4], 3.5.

As to `O=C(O)[C@@H]1CCNC[C@@H]1O`, the results for the 50% inhibitory concentration (IC50) in data set [1] and in data set [3] were 12 µM and above 300 µM, respectively. Moreover, the pKa in data set [2] was 10; in data set [4] it was 3.7.

For the molecule `O=C(O)[C@H]1CNCC[C@@H]1O`, the IC50 is above 100 µM in data set [1] and 203 µM in data set [3]. Further, the values for the pKa in data set [2] and in data set [4] were 9.4 and 3.1, respectively.

Take `O=C(O)[C@@H]1CCNC[C@H]1O`: the 50% inhibitory concentration (IC50) was 43 µM in data set [1] and above 300 µM in data set [3]. Moreover, the pKa turned out to be 9.3 in data set [2] and 3.6 in data set [4].

As for `O=C(O)[C@H]1CNCC[C@H]1O`, the half-maximal inhibitory concentration (IC50) in data set [1] was above 100 µM; in data set [3] it was 11 µM. The pKa in data set [2] stood at 10; in data set [4] it was 3.4.

Regarding `CC(=O)N[C@@H]1CCNC[C@@H]1C(=O)O`, the values for the half-inhibitory concentration (IC50) in data set [1] and in data set [3] were above 100 µM and above 300 µM, respectively. The pKa came to 9.7 in data set [2] and 3.2 in data set [4].

Take `CC(=O)N[C@@H]1CNC[C@H](C(=O)O)C1`: the IC50 was above 100 µM in data set [1] and 240 µM in data set [3]. Also, the pKa came to 8.6 in data set [2] and 3 in data set [4].

In the case of `NCCCC(=O)O` [GAMMA-AMINOBUTYRIC ACID], the results for the pKa in data set [2] and in data set [4] were 10.7 and 4, respectively.

Turning to `O=C(O)C1CCNCC1` [ISONIPECOTIC ACID], the IC50 was 0.33 µM in data set [1] and above 300 µM in data set [3]. The pKa in data set [2] was found to be 10.5; in data set [4], 3.8.

Molecule `O=C(O)C1CCCNC1` (configuration not stated) [NIPECOTIC ACID] had a half-maximal inhibitory concentration (IC50) in data set [1] above 100 µM. In addition, the values for the pKa in data set [2] and in data set [4] were 10.3 and 3.9, respectively.
